Source: ChEMBL document CHEMBL3611973, “Synthesis and biological evaluation of a novel betulinic acid derivative as an inducer of apoptosis in human colon carcinoma cells (HT-29)” (Eur J Med Chem, 2015)

How the values were obtained:
U-937 = assay: Cytotoxic activity against human U937 cells assessed as cell growth inhibition after 48 hrs by MTT assay; type: functional, cell-based; settings: U-937, 48 h
Outline: (§1)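 Log-phase cells (1.25-2.5×10^4/100 µl; RPMI 1640, HepG2 in high-glucose DMEM, 10% FBS) given compound in DMSO (final <0.1%), 0-50 µM, 48 h, 37 °C, 5% CO2. MTT 4 h, DMSO solubilization, OD 540 nm minus background; viability relative to untreated; IC50 by graphical extrapolation, ≥3 experiments in duplicate.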

HT-29 = assay: Cytotoxic activity against human HT-29 cells assessed as cell growth inhibition after 48 hrs by MTT assay; type: functional, cell-based; settings: HT-29, 48 h; outline: as §1
Jurkat = assay: Cytotoxic activity against human Jurkat cells assessed as cell growth inhibition after 48 hrs by MTT assay; type: functional, cell-based; outline: as §1
HepG2 = assay: Cytotoxic activity against human HepG2 cells assessed as cell growth inhibition after 48 hrs by MTT assay; type: functional, cell-based; settings: HepG2, 48 h; outline: as §1
MCF7 = assay: Cytotoxic activity against human MCF7 cells assessed as cell growth inhibition after 48 hrs by MTT assay; type: functional, cell-based; settings: MCF7, 48 h; outline: as §1
PBMC = assay: Cytotoxic activity against human PBMC cells assessed as cell growth inhibition after 48 hrs by MTT assay; type: cell-based; outline: as §1

| Compound | IC50 (U-937) [µM] | IC50 (HT-29) [µM] | IC50 (Jurkat) [µM] | IC50 (HepG2) [µM] | IC50 (MCF7) [µM] | IC50 (PBMC) [µM] |
| --- | --- | --- | --- | --- | --- | --- |
| C=C(C)[C@@H]1CC[C@]2(C(=O)O)CC[C@]3(C)[C@H](CC[C@@H]4[C@@]5(C)CC[C@H](OC(=O)Cn6ccnn6)C(C)(C)[C@@H]5CC[C@]43C)[C@@H]12 | > 50 | > 50 | > 50 | > 50 | > 50 | > 50 |
| C=C(C)[C@@H]1CC[C@]2(C(=O)O)CC[C@]3(C)[C@H](CC[C@@H]4[C@@]5(C)CC[C@H](OC(=O)Cn6cc(CO[C@@H]7[C@H]8OC(C)(C)O[C@H]8O[C@@H]7[C@H](O)CO)nn6)C(C)(C)[C@@H]5CC[C@]43C)[C@@H]12 | > 50 | > 50 | > 50 | > 50 | > 50 |  |
| C=C(C)[C@@H]1CC[C@]2(C(=O)O)CC[C@]3(C)[C@H](CC[C@@H]4[C@@]5(C)CC[C@H](OC(=O)Cn6cc(-c7c[nH]c(=O)[nH]c7=O)nn6)C(C)(C)[C@@H]5CC[C@]43C)[C@@H]12 | > 50 | > 50 | > 50 | > 50 | > 50 |  |
| C=C(C)[C@@H]1CC[C@]2(C(=O)O)CC[C@]3(C)[C@H](CC[C@@H]4[C@@]5(C)CC[C@H](OC(=O)Cn6cc(CO[C@@H]7[C@H]8OC(C)(C)O[C@H]8O[C@@H]7[C@H]7COC(C)(C)O7)nn6)C(C)(C)[C@@H]5CC[C@]43C)[C@@H]12 | > 50 | > 50 | > 50 | > 50 | > 50 |  |
| C=C(C)[C@@H]1CC[C@]2(C(=O)O)CC[C@]3(C)[C@H](CC[C@@H]4[C@@]5(C)CC[C@H](OC(=O)Cn6cc(-c7ccc(C(=O)OC)cc7)nn6)C(C)(C)[C@@H]5CC[C@]43C)[C@@H]12 | > 50 | > 50 | > 50 | > 50 | > 50 |  |
| C=C(C)[C@@H]1CC[C@]2(C(=O)O)CC[C@]3(C)[C@H](CC[C@@H]4[C@@]5(C)CC[C@H](OC(=O)Cn6cc(-c7ccc([N+](=O)[O-])cc7)nn6)C(C)(C)[C@@H]5CC[C@]43C)[C@@H]12 | > 50 | > 50 | 44.8 | 42.7 | 45.7 | > 50 |
